In ChEMBL document CHEMBL1124493, “Synthesis and tumor uptake of 5-82Br- and 5-131I-labeled 5-halo-1-(2-fluoro-2-deoxy-beta-D-ribofuranosyl)uracils” (J Med Chem, 1989):
Each block holds one compound with its values, some of them ahead of it.

What was measured:
Mus musculus [1] = test: Biodistribution of intravenously injected [82Br]-labeled compound in tumor of BDF1 female mice bearing subcutaneous Lewis lung carcinoma after 0.25 hours; type: ADME, organism-based; conditions: in vivo, iv
Mus musculus [2] = test: Biodistribution of intravenously injected [82Br]-labeled compound in tumor of BDF1 female mice bearing subcutaneous Lewis lung carcinoma after 24 hours; type: ADME, organism-based; conditions: in vivo, iv
Mus musculus [3] = test: Biodistribution of intravenously injected [82Br]-labeled compound in spleen of BDF1 female mice bearing subcutaneous Lewis lung carcinoma after 4 hours; type: ADME, organism-based; conditions: in vivo, iv
Mus musculus [4] = test: Biodistribution of intravenously injected [82Br]-labeled compound in heart of BDF1 female mice bearing subcutaneous Lewis lung carcinoma after 0.25 hours; type: ADME, organism-based; conditions: in vivo, iv
Method in brief: (§1)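 Female BDF1 mice with subcutaneous Lewis lung carcinoma given an iv injection of [82Br]-labelled nucleoside, 47-130 μg carrying 20-60 kBq 82Br. Tissues were excised, weighed wet and γ-counted. Values are percent injected dose per gram of wet tissue, mean ± standard deviation of six animals, with organ-to-tumour ratios derived.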

Mus musculus [5] = test: Biodistribution of intravenously injected [82Br]-labeled compound in heart of BDF1 female mice bearing subcutaneous Lewis lung carcinoma after 0.50 hours; type: ADME, organism-based; conditions: in vivo, iv, 0.5 h; method in brief: as §1
Mus musculus [6] = test: Biodistribution of intravenously injected [82Br]-labeled compound in heart of BDF1 female mice bearing subcutaneous Lewis lung carcinoma after 1 hours; type: ADME, organism-based; conditions: in vivo, iv; method in brief: as §1
Mus musculus [7] = test: Biodistribution of intravenously injected [82Br]-labeled compound in heart of BDF1 female mice bearing subcutaneous Lewis lung carcinoma after 2 hours; type: ADME, organism-based; conditions: in vivo, iv; method in brief: as §1
Mus musculus [8] = test: Biodistribution of intravenously injected [82Br]-labeled compound in blood of BDF1 female mice bearing subcutaneous Lewis lung carcinoma after 2 hours; type: ADME, organism-based; conditions: in vivo, iv
Method in brief: (§2)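 82Br-labeled nucleoside given intravenously to female BDF1 mice bearing subcutaneous Lewis lung carcinoma, at 47-130 μg carrying 20-60 kBq. Mice sacrificed at each time point. Wet-weighed tissues γ-counted. Values are percent injected dose per gram wet tissue, mean ± SD, n = 6.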

Mus musculus [9] = test: Biodistribution of intravenously injected [82Br]-labeled compound in blood of BDF1 female mice bearing subcutaneous Lewis lung carcinoma after 24 hours; type: ADME, organism-based; conditions: in vivo, iv; method in brief: as §2
Mus musculus [10] = test: Biodistribution of intravenously injected [82Br]-labeled compound in lung of BDF1 female mice bearing subcutaneous Lewis lung carcinoma after 8 hours; type: ADME, organism-based; conditions: in vivo, iv; method in brief: as §1
Mus musculus [11] = test: Biodistribution of intravenously injected [82Br]-labeled compound in muscle of BDF1 female mice bearing subcutaneous Lewis lung carcinoma after 0.5 hours; type: ADME, organism-based, Muscle tissue; conditions: in vivo, iv; method in brief: as §1
Mus musculus [12] = test: Biodistribution of intravenously injected [82Br]-labeled compound in muscle of BDF1 female mice bearing subcutaneous Lewis lung carcinoma after 1 hours; type: ADME, organism-based, Muscle tissue; conditions: in vivo, iv; method in brief: as §1
Mus musculus [13] = test: Biodistribution of intravenously injected [82Br]-labeled compound in muscle of BDF1 female mice bearing subcutaneous Lewis lung carcinoma after 8 hours; type: ADME, organism-based, Muscle tissue; conditions: in vivo, iv; method in brief: as §1
Mus musculus [14] = test: Biodistribution of intravenously injected [82Br]-labeled compound in liver of BDF1 female mice bearing subcutaneous Lewis lung carcinoma after 2 hours; type: ADME, organism-based; conditions: in vivo, iv; method in brief: as §1
Mus musculus [15] = test: Biodistribution of intravenously injected [82Br]-labeled compound in liver of BDF1 female mice bearing subcutaneous Lewis lung carcinoma after 8 hours; type: ADME, organism-based; conditions: in vivo, iv; method in brief: as §1
Mus musculus [16] = test: Biodistribution of intravenously injected [82Br]-labeled compound in stomach of BDF1 female mice bearing subcutaneous Lewis lung carcinoma after 24 hours; type: ADME, organism-based; conditions: in vivo, iv
Mus musculus [17] = test: Biodistribution of intravenously injected [82Br]-labeled compound in stomach of BDF1 female mice bearing subcutaneous Lewis lung carcinoma after 8 hours; type: ADME, organism-based; conditions: in vivo, iv
Mus musculus [18] = test: Biodistribution of intravenously injected [82Br]-labeled compound in tumor of BDF1 female mice bearing subcutaneous Lewis lung carcinoma after 8 hours; type: ADME, organism-based; conditions: in vivo, iv
Mus musculus [19] = test: Biodistribution of intravenously injected [82Br]-labeled compound in bone of BDF1 female mice bearing subcutaneous Lewis lung carcinoma after 2 hours; type: ADME, organism-based, Bone element; conditions: in vivo, iv; method in brief: as §2
Mus musculus [20] = test: Biodistribution of intravenously injected [131I]-labeled compound in bone of BDF1 female mice bearing subcutaneous Lewis lung carcinoma after 0.25 hours; type: ADME, organism-based, Bone element; conditions: in vivo, iv
Method in brief: (§3)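 Female BDF1 mice bearing subcutaneous Lewis lung carcinoma received a single intravenous dose of 0.5-1.8 μg of the 131I-labeled nucleoside (55-110 kBq). They were sacrificed at set times, and tissues were weighed wet and γ-counted. Activity is expressed as percent of injected dose per gram of wet tissue, given as mean ± standard deviation for six animals.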

Mus musculus [21] = test: Biodistribution of intravenously injected [131I]-labeled compound in bone of BDF1 female mice bearing subcutaneous Lewis lung carcinoma after 0.5 hours; type: ADME, organism-based, Bone element; conditions: in vivo, iv; method in brief: as §3
Mus musculus [22] = test: Biodistribution of intravenously injected [131I]-labeled compound in blood of BDF1 female mice bearing subcutaneous Lewis lung carcinoma after 8 hours; type: ADME, organism-based; conditions: in vivo, iv; method in brief: as §3
Mus musculus [23] = test: Biodistribution of intravenously injected [131I]-labeled compound in gut of BDF1 female mice bearing subcutaneous Lewis lung carcinoma after 2 hours; type: ADME, organism-based; conditions: in vivo, iv; method in brief: as §3
Mus musculus [24] = test: Biodistribution of intravenously injected [131I]-labeled compound in kidney of BDF1 female mice bearing subcutaneous Lewis lung carcinoma after 0.5 hours; type: ADME, organism-based; conditions: in vivo, iv; method in brief: as §3
Mus musculus [25] = test: Biodistribution of intravenously injected [131I]-labeled compound in kidney of BDF1 female mice bearing subcutaneous Lewis lung carcinoma after 1 hours; type: ADME, organism-based; conditions: in vivo, iv; method in brief: as §3
Mus musculus [26] = test: Biodistribution of intravenously injected [131I]-labeled compound in kidney of BDF1 female mice bearing subcutaneous Lewis lung carcinoma after 24 hours; type: ADME, organism-based; conditions: in vivo, iv; method in brief: as §3
Mus musculus [27] = test: Biodistribution of intravenously injected [131I]-labeled compound in kidney of BDF1 female mice bearing subcutaneous Lewis lung carcinoma after 4 hours; type: ADME, organism-based; conditions: in vivo, iv; method in brief: as §3
Mus musculus [28] = test: Biodistribution of intravenously injected [131I]-labeled compound in kidney of BDF1 female mice bearing subcutaneous Lewis lung carcinoma after 8 hours; type: ADME, organism-based; conditions: in vivo, iv; method in brief: as §3
Mus musculus [29] = test: Biodistribution of intravenously injected [131I]-labeled compound in liver of BDF1 female mice bearing subcutaneous Lewis lung carcinoma after 0.25 hours; type: ADME, organism-based; conditions: in vivo, iv; method in brief: as §3
Mus musculus [30] = test: Biodistribution of intravenously injected [131I]-labeled compound in muscle of BDF1 female mice bearing subcutaneous Lewis lung carcinoma after 2 hours; type: ADME, organism-based, Muscle tissue; conditions: in vivo, iv
Method in brief: (§4)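 Female BDF1 mice with subcutaneous Lewis lung carcinoma given i.v. 0.5-1.8 μg of 131I-labeled nucleoside (55-110 kBq). Killed at set times. Tissues weighed wet and γ-counted. Radioactivity expressed as percent injected dose per gram wet tissue, mean ± SD of six animals.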

Mus musculus [31] = test: Biodistribution of intravenously injected [131I]-labeled compound in skin of BDF1 female mice bearing subcutaneous Lewis lung carcinoma after 0.25 hours; type: ADME, organism-based, Zone of skin; conditions: in vivo, iv; method in brief: as §4
Mus musculus [32] = test: Biodistribution of intravenously injected [131I]-labeled compound in skin of BDF1 female mice bearing subcutaneous Lewis lung carcinoma after 0.50 hours; type: ADME, organism-based, Zone of skin; conditions: in vivo, iv, 0.5 h; method in brief: as §4
Mus musculus [33] = test: Biodistribution of intravenously injected [131I]-labeled compound in spleen of BDF1 female mice bearing subcutaneous Lewis lung carcinoma after 0.25 hours; type: ADME, organism-based; conditions: in vivo, iv; method in brief: as §4
Mus musculus [34] = test: Biodistribution of intravenously injected [131I]-labeled compound in spleen of BDF1 female mice bearing subcutaneous Lewis lung carcinoma after 1 hours; type: ADME, organism-based; conditions: in vivo, iv; method in brief: as §4
Mus musculus [35] = test: Biodistribution of intravenously injected [131I]-labeled compound in spleen of BDF1 female mice bearing subcutaneous Lewis lung carcinoma after 2 hours; type: ADME, organism-based; conditions: in vivo, iv; method in brief: as §4
Mus musculus [36] = test: Biodistribution of intravenously injected [131I]-labeled compound in stomach of BDF1 female mice bearing subcutaneous Lewis lung carcinoma after 8 hours; type: ADME, organism-based; conditions: in vivo, iv; method in brief: as §4
Mus musculus [37] = species: Mus musculus; test: Urinary iodide observed in BDF1 female mice bearing lewis lung tumor after 24 hr of injected [131I]-compound; type: functional, tissue-based; conditions: Urine
Mus musculus [38] = test: Biodistribution of intravenously injected [131I]-labeled compound in tumor of BDF1 female mice bearing subcutaneous Lewis lung carcinoma after 2 hours; type: ADME, organism-based; conditions: in vivo, iv; method in brief: as §4

Injected dose/g (Mus musculus [1]): 1.39% | Injected dose/g (Mus musculus [2]): 0.32% | Injected dose/g (Mus musculus [3]): 0.28% | Injected dose/g (Mus musculus [4]): 1.61% | Injected dose/g (Mus musculus [5]): 0.76% | Injected dose/g (Mus musculus [6]): 0.44% | Injected dose/g (Mus musculus [7]): 0.48% | Injected dose/g (Mus musculus [8]): 0.79% | Injected dose/g (Mus musculus [9]): 0.51% | Injected dose/g (Mus musculus [10]): 0.46% | Injected dose/g (Mus musculus [11]): 0.4% | Injected dose/g (Mus musculus [12]): 0.21% | Injected dose/g (Mus musculus [13]): 0.14% | Injected dose/g (Mus musculus [14]): 0.32% | Injected dose/g (Mus musculus [15]): 0.28% | Injected dose/g (Mus musculus [16]): 0.34% | Injected dose/g (Mus musculus [17]): 0.53% | Injected dose/g (Mus musculus [18]): 0.46% | Injected dose/g (Mus musculus [19]): 0.26%
Compound: O=c1[nH]c(=O)n([C@H]2O[C@@H](CO)[C@H](O)[C@H]2F)cc1Br

Injected dose/g (Mus musculus [20]): 2.4% | Injected dose/g (Mus musculus [21]): 1.8% | Injected dose/g (Mus musculus [22]): 4.1% | Injected dose/g (Mus musculus [23]): 1.9% | Injected dose/g (Mus musculus [24]): 18.5% | Injected dose/g (Mus musculus [25]): 12% | Injected dose/g (Mus musculus [26]): 0.14% | Injected dose/g (Mus musculus [27]): 7.3% | Injected dose/g (Mus musculus [28]): 4.1% | Injected dose/g (Mus musculus [29]): 5.3% | Injected dose/g (Mus musculus [30]): 1.3% | Injected dose/g (Mus musculus [31]): 5.2% | Injected dose/g (Mus musculus [32]): 3.8% | Injected dose/g (Mus musculus [33]): 3.2% | Injected dose/g (Mus musculus [34]): 2.5% | Injected dose/g (Mus musculus [35]): 1.8% | Injected dose/g (Mus musculus [36]): 5.3% | Injected dose/g (Mus musculus [38]): 3.8%
Compound: O=c1[nH]c(=O)n([C@@H]2O[C@H](CO)[C@@H](O)[C@H]2F)cc1I
Radioactive constituents (Mus musculus [37]): 62.6%
